Data published in ChEMBL document CHEMBL5120809, “Dimers of isatin derived α-methylene-γ-butyrolactone as potent anti-cancer agents” (Bioorg Med Chem Lett, 2022).
Activity calls are given as the source filed them. The rule behind the calls is not given here.

What was measured:
[1] = tested on: A2780; assay: Antiproliferative activity against human A2780 cells assessed as cell growth inhibition measured after 3 days by cell viability assay; assay type: functional, cell-based; conditions: A2780, 72 h
[2] = tested on: OVCAR-5; assay: Antiproliferative activity against human OVCAR-5 cells assessed as cell growth inhibition measured after 3 days by cell viability assay; assay type: functional, cell-based; conditions: OVCAR-5, 72 h
[3] = tested on: MIA PaCa-2; assay: Antiproliferative activity against human MIA PaCa-2 cells assessed as cell growth inhibition measured after 3 days by cell viability assay; assay type: functional, cell-based; conditions: MIA PaCa-2, 72 h
[4] = molecular target: T1, Inhibitor of nuclear factor kappa-B kinase subunit beta (Homo sapiens) (UniProt O14920); assay: Covalent modification of N-terminal hexa-his-tagged human recombinant IKKbeta assessed as high molecular weight band formation at 1:1 protein to compound concentration measured after 24 hrs by SDS-PAGE based silver staining analysis; conditions: filed as modulator
T1 sequence (whole entry): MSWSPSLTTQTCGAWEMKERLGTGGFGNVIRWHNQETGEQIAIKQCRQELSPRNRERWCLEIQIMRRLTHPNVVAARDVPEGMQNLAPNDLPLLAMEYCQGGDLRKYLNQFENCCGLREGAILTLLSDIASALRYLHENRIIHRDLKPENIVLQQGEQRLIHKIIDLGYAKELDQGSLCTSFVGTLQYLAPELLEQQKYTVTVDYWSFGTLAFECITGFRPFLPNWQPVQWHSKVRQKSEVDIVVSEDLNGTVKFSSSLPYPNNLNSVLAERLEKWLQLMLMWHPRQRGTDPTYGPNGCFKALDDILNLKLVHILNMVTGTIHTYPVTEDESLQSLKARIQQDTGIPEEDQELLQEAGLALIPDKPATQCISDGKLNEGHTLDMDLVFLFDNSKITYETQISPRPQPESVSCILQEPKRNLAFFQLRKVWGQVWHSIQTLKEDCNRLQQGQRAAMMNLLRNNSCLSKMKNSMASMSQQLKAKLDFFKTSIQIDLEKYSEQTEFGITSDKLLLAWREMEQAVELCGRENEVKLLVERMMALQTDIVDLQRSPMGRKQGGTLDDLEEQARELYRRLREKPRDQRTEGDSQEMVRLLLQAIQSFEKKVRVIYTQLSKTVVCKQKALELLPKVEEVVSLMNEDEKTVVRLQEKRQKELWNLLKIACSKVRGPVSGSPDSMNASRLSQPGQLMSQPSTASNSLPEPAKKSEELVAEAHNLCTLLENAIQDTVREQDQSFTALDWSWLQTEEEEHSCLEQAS
Outline: (§1)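 Recombinant RELA and/or IKKβ proteins incubated in vitro with compound at equimolar or 10x concentration; mixtures resolved by SDS-PAGE and silver stained to detect the recombinant proteins and high molecular weight bands.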

[5] = species on record: Homo sapiens; assay: Covalent modification of N-terminal hexa-his-tagged human recombinant IKKbeta/ N-terminus mouse recombinant RELA (1 to 325 residues) assessed as tertiary complex formation with RELA by measuring high molecular weight band formation at 1:1:1 protein/protein to compound concentration measured after 24 hrs by SDS-PAGE based silver staining analysis; conditions: filed as modulator; outline: as §1
[6] = molecular target: Transcription factor p65 (Homo sapiens) (UniProt Q04206); assay: Covalent modification of RELA in human OVCAR-5 cells assessed as high molecular weight band formation incubated for 2 hrs by Western blot analysis; assay type: cell-based; conditions: filed as modulator
Outline: (§2)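 Non-transformed immortalized fallopian tube epithelial FT282C11, MiaPaCa2 or OVCAR5 cells treated with or without compound; lysates analysed by western blot probed with RELA antibody for high molecular weight bands.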

[7] = molecular target: Transcription factor p65 (Homo sapiens) (UniProt Q04206); assay: Covalent modification of RELA in human OVCAR-5 cells assessed as increase in PARP cleavage at 10 uM incubated for 2 hrs by Western blot analysis; assay type: cell-based; conditions: filed as modulator
Outline: (§3)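 Cancer cells treated with or without compound; lysates analysed by western blot for PARP cleavage.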

[8] = molecular target: Transcription factor p65 (Homo sapiens) (UniProt Q04206); assay: Covalent modification of RELA in human FT282C11 cells assessed as high molecular weight band formation at 10 uM incubated for 2 hrs by Western blot analysis; assay type: cell-based; conditions: filed as modulator; outline: as §2
[9] = molecular target: Transcription factor p65 (Homo sapiens) (UniProt Q04206); assay: Covalent modification of RELA in human MIA PaCa-2 cells assessed as high molecular weight band formation at 10 uM incubated for 2 hrs by Western blot analysis; assay type: cell-based; conditions: filed as modulator; outline: as §2
[10] = molecular target: Transcription factor p65 (Homo sapiens) (UniProt Q04206); assay: Covalent modification of RELA in human OVCAR-5 cells assessed as high molecular weight band formation at 10 uM incubated for 2 hrs by Western blot analysis; assay type: cell-based; conditions: filed as modulator; outline: as §2
[11] = molecular target: Transcription factor p65 (Homo sapiens) (UniProt Q04206); assay: Covalent modification of RELA in human MIA PaCa-2 cells assessed as increase in PARP cleavage at 10 uM incubated for 2 hrs by Western blot analysis; assay type: cell-based; conditions: filed as modulator; outline: as §3
[12] = molecular target: Transcription factor p65 (Homo sapiens) (UniProt Q04206); assay: Covalent modification of RELA in TNF-alpha induced human OVCAR-5 cells assessed as inhibition of phosphorylation of IkappaB-alpha at 10 uM pretreated for 2 hrs followed by TNF-alpha stimulation for 10 mins by Western blot analysis; assay type: cell-based; conditions: filed as modulator
Outline: (§4)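 Two sets of OVCAR5 cells treated with DMSO or compound; one set stimulated with TNFα, the other left unstimulated as control; read-out by western blot.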

[13] = molecular target: Transcription factor p65 (Homo sapiens) (UniProt Q04206); assay: Covalent modification of RELA in TNF-alpha induced human OVCAR-5 cells assessed as inhibition of nuclear localization of protein at 10 uM pretreated for 2 hrs followed by TNF-alpha stimulation for 10 mins by Western blot analysis; assay type: cell-based; conditions: filed as modulator; outline: as §4
[14] = molecular target: Transcription factor p65 (Homo sapiens) (UniProt Q04206); assay: Inhibition of TNF-alpha induced RELA in human A549 cells assessed as reduction in NFkappaB mediated gene expression pretreated for 2 hrs followed by TNF-alpha stimulation for 3 hrs by […]; assay type: cell-based; conditions: filed as modulator, DDE = dose-dependent effect
Outline: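 TNFα-induced NFκB reporter assay run as a dose-response with compound.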

[15] = tested on: A2780; assay: Inhibition of colony formation in human A2780 cells measured every day up to 4 days by IncuCyte live-cell imaging assay; assay type: functional, cell-based; conditions: DDE = dose-dependent effect
Outline: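 A2780 ovarian cancer cells sparsely plated and grown with or without compound for 4 days under continuous Incucyte S3 live-cell imaging; colonies quantified against DMSO-treated wells at several time points.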

[16] = tested on: OVCAR-5; assay: Antiproliferative activity against human OVCAR-5 cells assessed as cell growth inhibition at 1.11 to 10 uM incubated for 6 hrs followed by compound removal and measured up to 72 hrs by IncuCyte live-cell imaging assay; assay type: functional, cell-based
[17] = tested on: A2780; assay: Inhibition of cell migration in human A2780 cells at 500 nM measured up to 48 hrs by wound healing scratch assay; assay type: functional; parameters: scale not given: the % may be the effect or the level left
Outline: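 Wound-healing scratch assay: A2780 cells treated with DMSO or 500nM compound, imaged at 0, 12, 24 and 48h; wound closure quantified relative to DMSO wells.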

[18] = tested on: CCRF-CEM; assay: Antiproliferative activity against human CCRF-CEM cells assessed as cell growth inhibition by measuring reduction in net protein increase inhibition by SRB assay; assay type: functional; conditions: pooled result: one value given for 6 cell lines, strains, targets or settings
[19] = tested on: SF-268; assay: Antiproliferative activity against human SF-268 cells assessed as reduction in the net protein increase inhibition by SRB assay; assay type: functional; conditions: pooled result: one value given for 6 cell lines, strains, targets or settings

Sequence of Transcription factor p65 (Homo sapiens) (Q04206 whole entry): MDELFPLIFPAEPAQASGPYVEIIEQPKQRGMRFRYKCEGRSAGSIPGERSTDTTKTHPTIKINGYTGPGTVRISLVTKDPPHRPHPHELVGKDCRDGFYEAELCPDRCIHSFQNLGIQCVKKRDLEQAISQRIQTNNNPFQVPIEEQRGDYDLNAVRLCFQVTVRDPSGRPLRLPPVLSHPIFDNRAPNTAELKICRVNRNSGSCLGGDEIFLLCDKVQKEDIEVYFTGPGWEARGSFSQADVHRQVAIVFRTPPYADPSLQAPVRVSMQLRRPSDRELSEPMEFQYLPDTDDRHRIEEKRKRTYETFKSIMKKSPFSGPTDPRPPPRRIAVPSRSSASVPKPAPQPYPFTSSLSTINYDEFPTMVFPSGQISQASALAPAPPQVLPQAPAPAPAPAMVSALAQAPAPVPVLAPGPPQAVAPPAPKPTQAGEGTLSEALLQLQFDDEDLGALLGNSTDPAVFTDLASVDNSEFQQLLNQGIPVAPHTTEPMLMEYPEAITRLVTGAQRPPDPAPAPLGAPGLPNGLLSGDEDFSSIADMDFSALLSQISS

Structure (SMILES)	IC50 [1] [nM]	IC50 [2] [nM]	IC50 [3] [nM]	other results
C=C1CC2(OC1=O)C(=O)N(CCCCCCCCCCN1C(=O)C3(CC(=C)C(=O)O3)c3ccccc31)c1ccccc12 (stereo unspecified)	490	410	560	–
C=C1CC2(OC1=O)C(=O)N(CCCCCCCCCCCN1C(=O)C3(CC(=C)C(=O)O3)c3ccccc31)c1ccccc12 (stereo unspecified)	770	830	2030	–
C=C1CC2(OC1=O)C(=O)N(CCCN1C(=O)C3(CC(=C)C(=O)O3)c3ccccc31)c1ccccc12 (stereo unspecified)	230	90	130	Activity [4]: Active; Activity [5]: Active; Activity [6]: Active; Activity [7]: Active; Activity [8]: Active; Activity [9]: Active; Activity [10]: Active; Activity [11]: Active; Activity [12]: Active; Activity [13]: Active; inhibition [14]: Dde; inhibition [15]: Dde; Activity [16]: Active; Activity [17]: 50%; GI50 [18]: 380 nM; GI50 [19]: 1760 nM
C=C1CC2(OC1=O)C(=O)N(CCCCCCCCCCCCN1C(=O)C3(CC(=C)C(=O)O3)c3ccccc31)c1ccccc12 (stereo unspecified)	500	420	1500	–
C=C1CC2(OC1=O)C(=O)Nc1ccccc12 (stereo unspecified)	990	3130	2050	–
C=C1CC2(OC1=O)C(=O)N(CCCCCCN1C(=O)C3(CC(=C)C(=O)O3)c3ccccc31)c1ccccc12 (stereo unspecified)	410	300	230	–
C=C1CC2(OC1=O)C(=O)N(Cc1ccc(CN3C(=O)C4(CC(=C)C(=O)O4)c4ccccc43)cc1)c1ccccc12 (stereo unspecified)	310	180	270	–
C=C1CC2(OC1=O)C(=O)N(CCCCCCCCCN1C(=O)C3(CC(=C)C(=O)O3)c3ccccc31)c1ccccc12 (stereo unspecified)	1080	480	1220	–
C=C1CC2(OC1=O)C(=O)N(CCCCN1C(=O)C3(CC(=C)C(=O)O3)c3ccccc31)c1ccccc12 (stereo unspecified)	360	150	–	–
C=C1CC2(OC1=O)C(=O)N(CCN1C(=O)C3(CC(=C)C(=O)O3)c3ccccc31)c1ccccc12 (stereo unspecified)	390	320	–	–
C=C1CC2(OC1=O)C(=O)N(CCCCCCCCN1C(=O)C3(CC(=C)C(=O)O3)c3ccccc31)c1ccccc12 (stereo unspecified)	600	390	740	–
C=C1CC2(OC1=O)C(=O)N(CCCCCN1C(=O)C3(CC(=C)C(=O)O3)c3ccccc31)c1ccccc12 (stereo unspecified)	270	90	200	–
C=C1CC2(OC1=O)C(=O)N(CCCCCCCN1C(=O)C3(CC(=C)C(=O)O3)c3ccccc31)c1ccccc12 (stereo unspecified)	410	340	260	–
CC1CC2(OC1=O)C(=O)N(CCCCCCCN1C(=O)C3(CC(C)C(=O)O3)c3ccccc31)c1ccccc12 (stereo unspecified)	> 10000	> 10000	> 10000	–
